From ChEMBL document CHEMBL3826882, “Discovery of 1-((2R,4aR,6R,7R,7aR)-2-Isopropoxy-2-oxidodihydro-4H,6H-spiro[furo[3,2-d][1,3,2]dioxaphosphinine-7,2'-oxetan]-6-yl)pyrimidine-2,4(1H,3H)-dione (JNJ-54257099), a 3'-5'-Cyclic Phosphate Ester Prodrug of 2'-Deoxy-2'-Spirooxetane Uridine Triphosphate Useful for HCV Inhibition” (J Med Chem, 2016) come the findings set out here.

The subject of series [1] is Hepatitis C virus. Nature of the series: Antiviral activity against HCV genotype 1a infected in homozygous cDNA-uPA chimeric SCID mouse bearing humanized hepatocytes assessed as change in HCV RNA level in serum at 50 mg/kg, po bid administered through gavage for 7 days by RT-PCR method. Format: functional, Hepacivirus hominis, subtype 1a, Hepatocyte. The method, boiled down: (§1)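 Male chimeric SCID cDNA-uPA+/+ mice with human hepatocyte liver (≥70% replacement by blood human albumin) and serum HCV RNA >1.0×10^6 copies/mL the week before dosing. Oral gavage for 7 days in 20% HP-β-CD, 50-200 mg/kg QD or BID. Serum sampled pre-dose on days 1, 2, 3, 5 and 7. Real-time PCR; mean change in log10 copies/mL, day 7 vs day 1 pre-dose.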

Series [2] relates to Hepatitis C virus. Nature of the series: Antiviral activity against HCV genotype 1a infected in homozygous cDNA-uPA chimeric SCID mouse bearing humanized hepatocytes assessed as change in HCV RNA level in serum at 200 mg/kg, po qd administered through gavage for 7 days by RT-PCR method. Format: functional, Hepacivirus hominis, subtype 1a, Hepatocyte. The method, boiled down:
as §1

The subject of series [3] is Hepatocyte. Nature of the series: Prodrug conversion in rat cryopreserved hepatocytes assessed as 2'-deoxy-2'-spirooxetane uridine triphosphate level per million cells at 10 uM after 2 hrs by LC-MS/MS analysis. Format: ADME, cell-based. The method, boiled down: (§2)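 Plated cryopreserved hepatocytes (study B) incubated with 10 µM unlabeled prodrug for 2, 8 or 24 h. Triphosphate measured in cell lysates and expressed as pmol/million hepatocytes. Quantification limit 2 ng/10^6 cells.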

For series [4], the system named is Hepatocyte. Nature of the series: Prodrug conversion in rat cryopreserved hepatocytes assessed as 2'-deoxy-2'-spirooxetane uridine triphosphate level per million cells at 10 uM after 24 hrs by LC-MS/MS analysis. Format: ADME, cell-based. In a few lines:
as §2

For series [5], the system named is Hepatocyte. Nature of the series: Prodrug conversion in human primary hepatocytes assessed as 2'-deoxy-2'-spirooxetane uridine triphosphate formation measured at 48 to 96 hrs by LC-MS/MS analysis. Format: ADME, cell-based. The method, boiled down:
(§3)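 Hepatocyte primary cultures followed over time for triphosphate formation in cell lysates: rat and mouse up to 24 h, human up to 96 h.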

Series [6] deals with Hepatocyte. Kind of series: Prodrug conversion in mouse primary hepatocytes assessed as 2'-deoxy-2'-spirooxetane uridine triphosphate formation measured at 8 hrs by LC-MS/MS analysis. Format: ADME, cell-based. In a few lines: as §3
The subject of series [7] is Hepatocyte. Kind of series: Prodrug conversion in human hepatocytes assessed as 2'-deoxy-2'-spirooxetane uridine triphosphate formation in presence of CYP3A4 inhibitor ketoconazole by LC-MS/MS analysis. Format: ADME, cell-based.
Series [8] concerns Hepatocyte. Kind of series: Drug metabolism in human hepatocytes assessed as ((4R,5R,7R,8R)-5-(2,4-dioxo-3,4-dihydropyrimidin-1(2H)-yl)-8-hydroxy-1,6-dioxaspiro[3.4]octan-7-yl)methyl dihydrogen phosphate formation in presence of CYP3A4 inhibitor ritonavir by LC-MS/MS analysis. Format: ADME, cell-based.
Series [9] is described as follows: AUC (0 to last) in mouse plasma at 50 mg/kg, po. Format: ADME, organism-based. On the set-up: dose 50 mg/kg, route oral, time 0 - last. The method, boiled down:
(§4)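 Oral dose 50 mg/kg, formulated in 20% HP-β-cyclodextrin. Prodrug and triphosphate were measured in plasma and liver (ng/mL or ng/g). Parameters derived were Cmax, tmax, AUC0-last, AUC0-inf and t1/2. Some prodrug data come from two independent studies.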

A short description of series [10]: Half life in mouse plasma at 50 mg/kg, po. Format: ADME, organism-based. The method, boiled down: (§5)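 Single oral dose of 50 mg/kg in 20% HP-β-cyclodextrin. Prodrug and triphosphate measured in plasma and liver over time (tlast 6–30 h). Half-life, Cmax, tmax and AUC0-last derived; liver/plasma ratio taken from AUC0-last. Prodrug data pooled from two independent studies.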

The subject of series [11] is Liver. Kind of series: Tlast in mouse liver at 50 mg/kg, po. Format: ADME, organism-based. The following applies: in vivo. The method, boiled down: (§6)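 Single oral dose of 50 mg/kg formulated in 20% HP-β-cyclodextrin. Prodrug and its triphosphate were measured in plasma and liver (ng/mL or ng/g) over time, and Cmax, tmax, AUC, tlast and t1/2 were derived. For some analytes, data from two independent studies are reported.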

Series [12] concerns Liver. Kind of series: Tlast in mouse liver assessed as 2'-deoxy-2'-spirooxetane uridine triphosphate at 50 mg/kg, po. The note with it: in vivo. Format: ADME, organism-based. In a few lines:
as §6

Series [13] in a line: Cmax in rat plasma at 50 mg/kg, po. Format: ADME, organism-based. On the set-up: dose 50 mg/kg, route oral.
A short description of series [14]: AUC (0 to last) in rat plasma at 50 mg/kg, po. More on the design: dose 50 mg/kg, route oral, time 0 - last. Format: ADME, organism-based. The method, boiled down:
as §4

Series [15] concerns Liver. Kind of series: Tlast in rat liver at 50 mg/kg, po. Format: ADME, organism-based. The note with it: in vivo. The method, boiled down:
as §6

The nature of series [16]: Half life in rat liver at 50 mg/kg, po. Format: ADME, organism-based. The method, boiled down: as §5
The test system of series [17] is Liver. Nature of the series: Half life in rat liver assessed as 2'-deoxy-2'-spirooxetane uridine triphosphate at 50 mg/kg, po. Format: ADME, organism-based. The following applies: in vivo. In a few lines:
as §5

The subject of a further series is Plasma. Kind of series: Tlast in dog plasma at 50 mg/kg, po. Format: ADME, organism-based, Canis lupus familiaris. The following applies: in vivo. In a few lines: as §6
The test system of series [18] is Hepatocyte. Kind of series: Prodrug conversion in mouse primary hepatocytes assessed as 2'-deoxy-2'-spirooxetane uridine triphosphate level per million cells at 2 uM after 4 hrs using radiolabelled compound by LC-MS/MS analysis. Format: ADME, cell-based. In a few lines:
(§7)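 Study A: fresh primary hepatocyte cultures from mouse, rat, dog and human incubated with tritiated prodrug at 2 or 62.5 µM for 4 or 24 h. Triphosphate in cell lysates reported as pmol/million hepatocytes. Duplicate or single measurements.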

In series [19] the test system is Hepatocyte. Kind of series: Prodrug conversion in rat primary hepatocytes assessed as 2'-deoxy-2'-spirooxetane uridine triphosphate level per million cells at 62.5 uM after 4 hrs using radiolabelled compound by LC-MS/MS analysis. Format: ADME, cell-based. The method, boiled down:
as §7

A short description of series [20]: Prodrug conversion in dog primary hepatocytes assessed as 2'-deoxy-2'-spirooxetane uridine triphosphate level per million cells at 2 uM after 4 hrs using radiolabelled compound by LC-MS/MS analysis. Format: ADME, cell-based, Canis lupus familiaris, Hepatocyte. In a few lines: as §7
Series [21] concerns Hepatocyte. Kind of series: Prodrug conversion in human primary hepatocytes assessed as 2'-deoxy-2'-spirooxetane uridine triphosphate level per million cells at 2 uM after 24 hrs using radiolabelled compound by LC-MS/MS analysis. Format: ADME, cell-based. In a few lines:
as §7

Series [22] in a line: Stability in dog primary hepatocyte supernatant assessed as parent compound level at 2 uM after 4 to 24 hrs using radiolabeled compound by HPLC analysis. The note with it: hepatocytes. Format: ADME, cell-based, Canis lupus familiaris. In a few lines: (§8)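 Fresh primary hepatocyte cultures incubated with tritiated prodrug (5'-[3H]) at 2 and 62.5 µM for 4 and 24 h. Supernatants taken after protein precipitation and profiled by HPLC with radioactivity detection. Cell lysates profiled for metabolites by radio-LC. Cyclic monophosphate also measured by LC/MS/MS.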

In series [23] the test system is Hepatocyte. Kind of series: Stability in human primary hepatocyte supernatant assessed as parent compound level at 2 uM after 4 to 24 hrs using radiolabeled compound by HPLC analysis. Format: ADME, cell-based. The note with it: hepatocytes.
The subject of series [24] is Hepatocyte. Nature of the series: Drug metabolism in mouse primary hepatocyte supernatant assessed as 1-((4R,5R,7R,8R)-8-hydroxy-7-(hydroxymethyl)-1,6-dioxaspiro[3.4]octan-5-yl)pyrimidine-2,4(1H,3H)-dione formation at 2 to 62.5 uM after 4 to 24 hrs using radiolabeled compound by HPLC analysis. Format: ADME, cell-based. The following applies: hepatocytes. The method, boiled down:
as §8

Series [25] concerns Hepatocyte. Kind of series: Stability in rat primary hepatocytes assessed as parent compound level at 2 to 62.5 uM after 24 hrs using radiolabeled compound by LC-MS/MS analysis. Format: ADME, cell-based. The method, boiled down: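 Study A: rat primary cultured hepatocytes incubated with 5'-[3H]-labelled prodrug at 2 and 62.5 µM for 4 and 24h; cell lysates profiled by LC with radioactivity detection. Cyclic monophosphate co-eluted with parent and was assessed separately by LC/MS/MS. Duplicate or single measurements.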

Series [26] has as its system Hepatocyte. Kind of series: Drug metabolism in rat primary hepatocytes assessed as ((4R,5R,7R,8R)-5-(2,4-dioxo-3,4-dihydropyrimidin-1(2H)-yl)-8-hydroxy-1,6-dioxaspiro[3.4]octan-7-yl)methyl dihydrogen phosphate formation at 2 to 62.5 uM after 24 hrs using radiolabeled compound by LC-MS/MS analysis. Format: ADME, cell-based. In a few lines: as §8

One may read the AUC(0-t) as exposure summed from dosing to a finite time, without extrapolation to infinity. The term half-life denotes the time in which the quantity being followed falls by half. In general, Cmax refers to the highest concentration seen after dosing. On to `CC(C)O[P@@]1(=O)OC[C@H]2O[C@@H](n3ccc(=O)[nH]c3=O)[C@@]3(CCO3)[C@@H]2O1`, for which the Activity with Hepatitis C virus [1] is -0.45; with Hepatitis C virus [2], -0.64. The Drug metabolism is reported as 0.181 pmol in the series on Hepatocyte [3]; 0.231 pmol with Hepatocyte [4]; “metabolite_detected” in the series on Hepatocyte [5]; “metabolite_detected” in the series on Hepatocyte [6]; “metabolite_notdetected” in the series with Hepatocyte [7]; “metabolite_notdetected” with Hepatocyte [8]. Besides, the results for the AUC(0-t) in series [9] and in [14] were 2560 ng·h/mL and 7330 ng·h/mL, respectively. Also, the figures for the half-life in series [10] and in [16] were 4.4 h and 5.3 h, respectively. Also, the Tlast with Liver [11] was found to be 6 h; in the series on Liver [12] it was 24 h; in the series on Liver [15], 6 h; in the series with Plasma it was 24 h. The Cmax in series [13] was found to be 1290 ng/mL. For the same compound, the t1/2 in the series on Liver [17] was 5.8 h.

For the compound `[3H]C1O[P@](=O)(OC(C)C)O[C@@H]2[C@@H]1O[C@@H](n1ccc(=O)[nH]c1=O)[C@@]21CCO1` (some centres not stated), the Drug metabolism is 0.063 pmol in the series on Hepatocyte [18]; 0.45 pmol with Hepatocyte [19]; 0.005 pmol in series [20]; 0.025 pmol in the series with Hepatocyte [21]; “metabolite_detected” with Hepatocyte [24]; “metabolite_detected” with Hepatocyte [26]. Moreover, the Stability entry (in series [22]; in the series with Hepatocyte [23]; in the series on Hepatocyte [25]) was “Stable” throughout.
